Consider two molecules from ChEMBL document CHEMBL1148774, “Doxazolidine induction of apoptosis by a topoisomerase II independent mechanism” (J Med Chem, 2007).

One assay deals with RXF 393. The experiment in a line: Growth inhibition of human RXF393 cells after 48 hrs by MTT assay. The conditions noted are these: RXF 393, 48 h. It is filed as functional, cell-based.
The test system of the next assay is MIA PaCa-2. The experiment in a line: Growth inhibition of human MiaPaCa2 cells after 3 hrs by MTT assay. The conditions noted are these: MIA PaCa-2, 3 h. It is filed as functional, cell-based. The method, boiled down:
(§1)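 Adherent cells grown in 10% FBS medium (RPMI 1640 or DMEM) were exposed to drug for 3 h. They were then grown until control wells reached ~80% confluence (3–5 days) and quantified by MTT metabolism or crystal violet staining. IC50 was taken from growth inhibition. Each condition was run in hexuplicate, and experiments were done at least twice.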
In general terms: Formazan colour is commonly taken as a measure of viable cells.

Assay [1] in a line: Growth inhibition of human HL60(TB) cells after 48 hrs by crystal violet assay. The conditions noted are these: HL-60, 48 h. It is filed as functional, HL-60(TB).
For assay [2], the system named is HCT-116. The experiment in a line: Induction of apoptosis in human HCT116 cells at 50 nM for 3 hrs by annexin V staining assay. It is filed as functional. In outline:
(§2)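 HCT-116 cells in McCoy's medium/10% FBS were exposed to drug at a series of concentrations, or to vehicle, for 3 h. At 48 h post-treatment they were trypsinized and washed in cold PBS. They were then stained with annexin V-fluorescein and propidium iodide in HEPES pH 7.4/CaCl2 binding buffer, and the percent apoptotic cells was measured by flow cytometry.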

The test system of a further assay is A-375. The experiment in a line: Growth inhibition of human A375 cells after 3 hrs by MTT assay. It is filed as functional, cell-based. The conditions noted are these: A-375, 3 h. In outline:
as §1

The subject of another assay is UACC-257. The experiment in a line: Growth inhibition of human UACC257 cells after 48 hrs by MTT assay. It is filed as functional, cell-based. The conditions noted are these: UACC-257, 48 h.
The next assay has as its system PC-3. The experiment in a line: Growth inhibition of human PC3 cells after 3 hrs by MTT assay. It is filed as functional, cell-based. The conditions noted are these: PC-3, 3 h. The method, boiled down: as §1
Another assay relates to BXPC-3. The experiment in a line: Growth inhibition of human BxPc3 cells after 3 hrs by MTT assay. It is filed as functional, cell-based. The conditions noted are these: BXPC-3, 3 h. In outline: as §1
A further assay concerns SHP77. The experiment in a line: Growth inhibition of human SHP77 cells after 3 hrs by MTT assay. It is filed as functional, cell-based. The conditions noted are these: SHP77, 3 h. The method, boiled down: as §1
For the next assay, the system named is DU-145. Description: Growth inhibition of human DU145 cells after 48 hrs by MTT assay. It is filed as functional, cell-based. The conditions noted are these: DU-145, 48 h.
The subject of a further assay is MDA-MB-435. Description: Growth inhibition of human MDA-MB-435 cells after 3 hrs by MTT assay. It is filed as functional, cell-based. The conditions noted are these: MDA-MB-435, 3 h. The method, boiled down:
as §1

For assay [3], the system named is HCT-116. The experiment in a line: Induction of apoptosis in human HCT116 cells at 200 nM for 3 hrs by annexin V staining assay. It is filed as functional. The method, boiled down:
as §2

A short description of assay [4]: Growth inhibition of human MCF7/ADR cells after 48 hrs by crystal violet assay. It is filed as functional, cell-based. The conditions noted are these: NCI/ADR-RES.
In assay [5] the test system is HL60/MX2. The experiment in a line: Induction of apoptosis in topoisomerase 2 deficient HL60/MX2 cells assessed as annexin V positive cells. It is filed as functional, Homo sapiens. In outline: (§3)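 HL-60 and HL-60/MX2 cells in RPMI 1640/10% FBS were treated with 100 nM drug or vehicle for 24 h. Cells were washed in cold PBS and stained with annexin V-fluorescein plus propidium iodide in binding buffer (140 mM NaCl, 10 mM HEPES pH 7.4, 2.5 mM CaCl2). The percent annexin V-positive cells was read by flow cytometry.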

The species named for assay [6] is Homo sapiens. Description: Inhibition of topoisomerase 2 at 50 nM by decatenation assay. In outline:
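Human recombinant topoisomerase II (one unit) was incubated with 143 ng catenated kinetoplast DNA, with or without drug, for 30 min at 37 °C. The buffer held 120 mM KCl, 50 mM Tris-HCl, 10 mM MgCl2, 0.5 mM DTT, 0.5 mM ATP and 30 μg/mL BSA. Reactions were stopped with sarkosyl/glycerol dye, and decatenation was resolved by agarose gel electrophoresis.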

Assay [7] concerns HCT-116. Description: Induction of apoptosis in human HCT116 cells at 400 nM for 3 hrs relative to control cells by annexin V staining assay. It is filed as functional, cell-based. In outline:
as §2

Assay [8] has as its system HL60/MX2. The experiment in a line: Effect on G2/M arrest in topoisomerase 2 deficient human HL60/MX2 cells at 100 nM after 24 hrs. It is filed as functional, cell-based. In outline: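 HL-60/MX2 cells in RPMI 1640/10% FBS were treated with 100 nM drug or vehicle for 24 h, then centrifuged and washed in cold PBS. They were fixed in 50% ethanol, treated with RNase A and stained with propidium iodide (50 μg/mL final). Cell cycle distribution was read by flow cytometry.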

A further assay concerns SF-268. The experiment in a line: Growth inhibition of human SF268 cells after 48 hrs by MTT assay. It is filed as functional, cell-based. The conditions noted are these: SF-268, 48 h.
In assay [9] the test system is HL-60. Description: Induction of apoptosis in HL60 cells assessed as annexin V positive cells. It is filed as functional, Homo sapiens. In outline:
as §3

Assay [10] in a line: Growth inhibition of human IGROVI cells after 48 hrs by MTT assay. It is filed as functional, cell-based.
For assay [11], the system named is HCT-116. Description: Growth inhibition of human HCT116 cells after 48 hrs by MTT assay. The conditions noted are these: HCT-116, 48 h. It is filed as functional, cell-based.
Another assay relates to NCI-H460. The experiment in a line: Growth inhibition of human NCIH460 cells after 48 hrs by MTT assay. It is filed as functional, cell-based. The conditions noted are these: NCI-H460, 48 h.
For assay [12], the species on record is Homo sapiens. The experiment in a line: Inhibition of topoisomerase 2 at 500 nM by decatenation assay. The method, boiled down: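 Kinetoplast DNA decatenation: 143 ng catenated kDNA with one unit human recombinant topoisomerase II, ± drug at 500 nM. Buffer: 120 mM KCl, 50 mM Tris-HCl, 10 mM MgCl2, 0.5 mM DTT, 0.5 mM ATP, 30 μg/mL BSA. Incubated 30 min at 37 °C. Stopped with sarkosyl/glycerol loading dye, then resolved by agarose gel electrophoresis.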

The subject of assay [13] is HL-60. The experiment in a line: Effect on G2/M arrest in human HL60 cells at 100 nM after 24 hrs. It is filed as functional, cell-based. The method, boiled down: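 HL-60 cells kept in RPMI 1640 with 10% FBS, 2 mM L-glutamine, 10 mM HEPES. Exposed continuously for 24 h at 100 nM or vehicle. Cells centrifuged, washed in cold PBS/2 mM EDTA, fixed in 50% ethanol, RNase A treated, stained with propidium iodide (50 μg/mL final). Cell cycle distribution read by flow cytometry.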

Assay [14] deals with HCT-116. The experiment in a line: Cell cycle arrest in human HCT116 cells by accumulation at G2/M phase at 400 nM for 3 hrs by flow cytometry. It is filed as functional, cell-based. In outline: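 HCT-116 cells in McCoy's medium with 10% FBS, exposed 3 h at 400 nM or vehicle, then grown on and analysed 24 h post-treatment. Cells trypsinized, washed in cold PBS/2 mM EDTA, fixed in 50% ethanol, RNase A treated, stained with propidium iodide (50 μg/mL final). DNA content by FACScan flow cytometry.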

The IC50 is the point on the concentration scale where inhibition reaches its midpoint.

The structures appear in SMILES notation. Calls of active or inactive are those of the source. No cut-off for these calls is given here.

Turning to `COc1cccc2c1C(=O)c1c(O)c3c(c(O)c1C2=O)C[C@@](O)(C(=O)CO)C[C@@H]3O[C@H]1C[C@@H]2NCO[C@@H]2[C@H](C)O1` [DOXAZOLIDINE], the IC50 was < 0.977 nM in the assay on RXF 393; 3.16 nM in the assay with MIA PaCa-2; 0.331 nM in assay [1]; 1 nM in the assay on A-375; < 1.51 nM with UACC-257; 10 nM in the assay with PC-3. In addition, the IC50 was 10 nM in the assay on BXPC-3; 2 nM in the assay on SHP77; 3.16 nM with DU-145; 10 nM in the assay on MDA-MB-435; < 18.6 nM in assay [4]; 2.63 nM in the assay on SF-268. The IC50 in assay [10] was < 1.38 nM. Moreover, the Activity in the assay with HCT-116 [2] was 20%; with HCT-116 [3], 60%; with HL60/MX2 [5] it was 75%; in the assay on HCT-116 [7] it was “Dose-dependent effect”; in the assay with HL-60 [9], 77%. Besides, the result in the assay filed under Homo sapiens [6] and in the assay with HL60/MX2 [8] was Active.

In the case of `COc1cccc2c1C(=O)c1c(O)c3c(c(O)c1C2=O)C[C@@](O)(C(=O)CO)C[C@@H]3O[C@H]1C[C@H](N)[C@H](O)[C@H](C)O1` [DOXORUBICIN], the concentration for half-maximal inhibition (IC50) was 178 nM in the assay on RXF 393; 316 nM in the assay on MIA PaCa-2; 58.9 nM in assay [1]; 200 nM with A-375; 70.8 nM in the assay on HCT-116 [11]; 209 nM in the assay on UACC-257. Further, the IC50 was 316 nM in the assay on PC-3; 6.03 nM in the assay on NCI-H460; > 1000 nM in the assay with SHP77; 110 nM in the assay on DU-145; 158 nM in the assay with MDA-MB-435; 13200 nM in assay [4]. The 50% inhibitory concentration (IC50) was 91.2 nM in the assay on SF-268 and 110 nM in assay [10]. In addition, the result in the assay listed under Homo sapiens [12] and in the assay on HCT-116 [14] was Active. Besides, the Activity in the assay on HL60/MX2 [5] came out at 5%; in the assay with HL-60 [9] it was 29%. Further, in the assay with HL-60 [13], the result was inactive.
